The test system of one assay is A549. Put plainly: Anticancer activity against human A549 cells after 48 hrs by MTT assay. In kind it is functional, cell-based. As to conditions: A549, 48 h. In a few lines: (§1)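 Cell lines held in DMEM or MEM with 10% FBS and antibiotic-antimycotic at 37 °C, 5% CO2. Cells seeded at 1 × 10⁴ per well in DMEM with 10% FBS and left 24 h. Compounds diluted in medium and added alongside vehicle control for 48 h. MTT (5 mg/mL) added for 4 h, formazan dissolved in DMSO, absorbance read at 570 nm.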
Background: Tetrazolium dyes change colour on reduction, which living cells bring about.

For another assay, the system named is MCF7. Briefly: Anticancer activity against human MCF7 cells after 48 hrs by MTT assay. In kind it is functional, cell-based. As to conditions: MCF7, 48 h. In outline: as §1
Another assay has as its system HeLa. Put plainly: Anticancer activity against human HeLa cells after 48 hrs by MTT assay. In kind it is functional, cell-based. In outline: as §1
Another assay deals with HepG2. Put plainly: Anticancer activity against human HepG2 cells after 48 hrs by MTT assay. In kind it is functional, cell-based. The note with it: HepG2, 48 h. In a few lines:
as §1

Assay [1] deals with DU-145. Briefly: Anticancer activity against human DU145 cells after 48 hrs by MTT assay. In kind it is functional, cell-based. The note with it: DU-145, 48 h. In outline: as §1
Assay [2] deals with DU-145. Briefly: Cell cycle arrest in human DU145 cells assessed as subG1 phase at 1 uM after 48 hrs by propidium iodide based flow cytometry (reference value: 9.36 %). In kind it is functional.
Assay [3] concerns DU-145. Put plainly: Cell cycle arrest in human DU145 cells assessed as G2/M phase at 1 uM after 48 hrs by propidium iodide based flow cytometry (reference value: 6.75 %). In kind it is functional.
Assay [4] deals with DU-145. Put plainly: Cell cycle arrest in human DU145 cells assessed as G0/G1 phase at 1 uM after 48 hrs by propidium iodide based flow cytometry (reference value: 79.15 %). In kind it is functional. (In general: A flow cytometer gives signals particle by particle.)
For assay [5], the system named is DU-145. Briefly: Cell cycle arrest in human DU145 cells assessed as S phase at 1 uM after 48 hrs by propidium iodide based flow cytometry (reference value: 1.65 %). In kind it is functional.
Assay [6] has as its system DU-145. Put plainly: Disruption of microtubule network in human DU145 cells at 50 uM after 48 hrs by immunohistochemistry analysis. In kind it is cell-based.

The source made the active and inactive calls. The rule behind the calls is not given here.

For the compound `CC#CC(=O)N1Cc2ccccc2[C@@H](OCc2ccccc2)[C@@H]1CO`, the concentration for half-maximal inhibition (IC50) with A549 amounted to 9.33 µM; in the assay on MCF7 it was 18.6 µM; with HeLa it was 11.6 µM; in the assay with HepG2 it was 7.94 µM; in the assay on DU-145 [1], 6.16 µM.
As for `COc1cc([C@@H]2c3cc4c(cc3[C@@H](O[C@@H]3O[C@@H]5CO[C@@H](C)O[C@H]5[C@H](O)[C@H]3O)[C@H]3COC(=O)[C@H]23)OCO4)cc(OC)c1O` [ETOPOSIDE], the IC50 in the assay with A549 was 3.01 µM; in the assay on MCF7 it was 2.69 µM; in the assay on HeLa, 3.23 µM; with HepG2, 2.45 µM; in the assay with DU-145 [1], 1.98 µM. For the same compound, the Activity is recorded as 7.13% with DU-145 [2], 38.75% in the assay with DU-145 [3], 48.84% in the assay with DU-145 [4] and 1.45% with DU-145 [5].
For `Cc1ccc(S(=O)(=O)Nc2ccccc2C(=O)N2Cc3ccccc3[C@@H](OCc3ccccc3)[C@@H]2CO)cc1`, the IC50 stood at 37.1 µM in the assay on A549; 79.4 µM in the assay on MCF7; 56.3 µM in the assay on HeLa; 57.5 µM in the assay with HepG2; 39.8 µM in the assay on DU-145 [1].
Taken in the same sequence, the figures for `Cc1ccc(S(=O)(=O)NCC(=O)N2Cc3ccccc3[C@@H](OCc3ccccc3)[C@@H]2CO)cc1` were 6.03 µM, 11.5 µM, 15.1 µM, 5.05 µM and 3.8 µM.
Taken in the same sequence, the figures for `O=C(/C=C/c1ccc([N+](=O)[O-])cc1)N1Cc2ccccc2[C@@H](OCc2ccccc2)[C@@H]1CO` were 5.62 µM, 24.4 µM, 26.8 µM, 5.37 µM and 4.07 µM.
As for `COc1cccc2c1C(=O)c1c(O)c3c(c(O)c1C2=O)C[C@@](O)(C(=O)CO)C[C@@H]3O[C@H]1C[C@H](N)[C@H](O)[C@H](C)O1` [DOXORUBICIN], the figures for the 50% inhibitory concentration (IC50) with HeLa and with DU-145 [1] were 2.29 µM and 1.3 µM, respectively.
For the compound `Cc1ccc(S(=O)(=O)N[C@H](C(=O)N2Cc3ccccc3[C@@H](OCc3ccccc3)[C@@H]2CO)C(C)C)cc1`, the half-inhibitory concentration (IC50) came to 79.4 µM in the assay with A549; 60.4 µM in the assay on MCF7; 92.6 µM with HeLa; 32 µM in the assay on HepG2; 31.6 µM in the assay with DU-145 [1].
Taken in the same sequence, the figures for `Cc1ccc(S(=O)(=O)N[C@@H](Cc2ccccc2)C(=O)N2Cc3ccccc3[C@@H](OCc3ccccc3)[C@@H]2CO)cc1` were 6.91 µM, 8.71 µM, 12.3 µM, 2.24 µM and 1.26 µM.
As to `COc1cc(/C=C/C(=O)N2Cc3ccccc3[C@@H](OCc3ccccc3)[C@@H]2CO)ccc1O`, the 50% inhibitory concentration (IC50) worked out at 63 µM in the assay with A549; 37.3 µM in the assay with MCF7; 67.6 µM in the assay on HeLa; 79.4 µM in the assay with HepG2; 41.3 µM with DU-145 [1].
Consider `O=C(/C=C/c1ccccc1)N1Cc2ccccc2[C@@H](OCc2ccccc2)[C@@H]1CO`, for which the IC50 in the assay on A549 is 25.1 µM; in the assay with MCF7, 39.8 µM; with HeLa, 27.7 µM; with HepG2 it was 20.7 µM; in the assay on DU-145 [1], 12.9 µM.
For `Cc1ccc(S(=O)(=O)N2C[C@H]3[C@H](OCc4ccccc4)c4ccccc4CN3C(=O)[C@@H]2Cc2ccccc2)cc1`, the half-inhibitory concentration (IC50) with A549 was 13.7 µM; in the assay on MCF7, 17.6 µM; with HeLa, 20.3 µM; in the assay with HepG2, 10.8 µM; in the assay with DU-145 [1], 7.41 µM.
Take `COC(=O)Nc1nc2cc(C(=O)c3cccs3)ccc2[nH]1` [NOCODAZOLE]: the Activity is 4.52% in the assay on DU-145 [2], 43.4% with DU-145 [3], 48.19% with DU-145 [4] and 0.86% in the assay with DU-145 [5]. Besides, in the assay on DU-145 [6], the result was Active.
As for `COc1cccc(/C=C/C(=O)N2Cc3ccccc3[C@@H](OCc3ccccc3)[C@@H]2CO)c1OC`, the IC50 in the assay with A549 amounted to 39.8 µM; in the assay with MCF7, 55.1 µM; in the assay with HeLa it was 32.8 µM; with HepG2, 31 µM; in the assay with DU-145 [1], 29.9 µM.
Taken in the same sequence, the figures for `Cc1ccc(S(=O)(=O)N[C@@H](C)C(=O)N2Cc3ccccc3[C@@H](OCc3ccccc3)[C@@H]2CO)cc1` were 7.37 µM, 14.8 µM, 21 µM, 5.37 µM and 4.67 µM.
Regarding `COc1ccc(C(=O)N2Cc3ccccc3[C@@H](OCc3ccccc3)[C@@H]2CO)c(O)c1`, the IC50 in the assay with A549 is 6.46 µM; in the assay on MCF7 it was 21.8 µM; in the assay with HeLa, 12.5 µM; in the assay on HepG2, 11.4 µM; in the assay with DU-145 [1] it was 9.77 µM.
Taken in the same sequence, the figures for `O=C(/C=C/c1ccc(F)cc1)N1Cc2ccccc2[C@@H](OCc2ccccc2)[C@@H]1CO` were 32.3 µM, 57.3 µM, 58.3 µM, 24.6 µM and 29.3 µM.
`O=C(/C=C/c1cccc(O)c1)N1Cc2ccccc2[C@@H](OCc2ccccc2)[C@@H]1CO`: the IC50 in the assay on A549 worked out at 4.36 µM; in the assay on MCF7, 19.2 µM; in the assay on HeLa, 15.8 µM; with HepG2 it was 2.82 µM; in the assay with DU-145 [1], 2.08 µM.

As usually defined, the IC50 is the point on the concentration scale where inhibition reaches its midpoint.

For the origin of these results see ChEMBL document CHEMBL3407400, “Design, synthesis and biological evaluations of chirally pure 1,2,3,4-tertrahydroisoquinoline analogs as anti-cancer agents” (Eur J Med Chem, 2015).
